# High-throughput results: PubChem, Broad Institute
# MLL AF4-AF9 inh = blocks AF4 peptide binding to human AF9. AID 651704. P42568. AlphaScreen, biotin-AF4 peptide binding to FLAG-AF9. inhibition, % at 10 µM. 350,000 compounds, 0.47% hits;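 active = every replicate reaching a set inhibition limit, whatever the replicate mean, cut at about 25% in these data; inconclusive = mean inhibition reaches that limit but some replicates miss it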;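 note: 0% = plate neutral control median and 100% = total signal loss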
# DENV2 CPE = protects cells from dengue virus 2 cytopathic effect; DENV2-infected cells, cytopathic effect rescue, plate reader; CPE inhibition, % at 9.99 µM; 350,000 compounds, 1.7% hits; AID 651640; in the data active = CPE inhibition above about 20%, passing the limit was not always enough; inconclusive = no clear call, values can overlap the other calls; tested in BHK-21 cells;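 note: 0% = median of neutral control wells and 100% = median of positive control wells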
# CaV13 FRET inh = Primary screen for inhibitors of IQ motif and Ca2+-dependent inactivation inhibitor domain binding in CACNA1D, Förster resonance energy transfer in living cells, …. HEK cells, CFP/YFP FRET ICDI-IQ, plate reader, 10 min; percent FRET-ratio fall versus neutral wells. inhibition, % at 12.3 µM. 340,000 compounds, 0.098% hits;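 active = mean replicate inhibition of at least 30% and at least 1% of replicates passing that level; inconclusive = only one of the two criteria is met; inactive = neither criterion is met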;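 note: 0% = median of the neutral control wells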
# S100A4 inh HTS = blocks human S100A4 binding to myosin IIA peptide; inhibition, % at 10.7 µM; 360,000 compounds, 0.14% hits; P26447; S100A4/TAMRA-MyoIIA peptide fluorescence polarization;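 active = mean inhibition of at least 70% across replicates, with every replicate also reaching that level; inconclusive = mean inhibition reaches 70% but some replicates fall short; inactive = mean inhibition below 70%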
# Target sequence (P26447 whole entry, looked up): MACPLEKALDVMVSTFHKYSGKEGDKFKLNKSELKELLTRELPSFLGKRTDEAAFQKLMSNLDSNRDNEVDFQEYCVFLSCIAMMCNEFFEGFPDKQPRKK
#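 Material: human S100A4 monomer with TAMRA-labelled myosin IIA peptide; buffer or medium: HEPES pH 7.2 with CaCl2, KCl, NaCl, DTT, Triton; compound dosing: one concentration per compound; schedule: 5 min incubation before reading; benchmarks: neutral control DMSO, positive control TFP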
# SIRT5 block = blocks human SIRT5 desuccinylation of peptide. Q9NXA8. Purified SirT5, succinyl-peptide AMC, trypsin-coupled fluorescence. inhibition, % at 15 µM. 330,000 compounds, 1.1% hits. AID 652115; in the data active = inhibition above about 15%; inconclusive = no clear call, values can overlap the other calls
# Target sequence (Q9NXA8 whole entry, looked up): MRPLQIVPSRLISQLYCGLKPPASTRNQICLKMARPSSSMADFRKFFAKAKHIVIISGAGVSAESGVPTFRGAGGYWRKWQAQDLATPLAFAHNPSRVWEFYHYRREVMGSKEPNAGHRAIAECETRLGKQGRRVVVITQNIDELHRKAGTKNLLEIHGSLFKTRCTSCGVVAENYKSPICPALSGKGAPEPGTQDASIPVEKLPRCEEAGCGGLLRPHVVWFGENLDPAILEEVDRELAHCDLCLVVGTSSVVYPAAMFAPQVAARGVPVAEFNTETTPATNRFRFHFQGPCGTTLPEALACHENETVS
# Active calls of the source: *; ? = inconclusive; nt = no result given; ! = repeats disagree. Rows were chosen to be rich in hits. Some 2.7% of all compounds tested hit in one or more screens of this group.
SMILES,MLL AF4-AF9 inh,DENV2 CPE,CaV13 FRET inh,S100A4 inh HTS,SIRT5 block
CCCNC(=O)C[C@H]1CC[C@H]2[C@H](COc3ccc(NC(=O)c4ccccc4)cc3C(=O)N2C)O1,-2,?,nt,-58,-5
O=C(NCCCn1ccnc1)C1CC(c2ccccc2Cl)=NO1 (configuration not stated),28*,?,18,13,0
C[C@H](CO)N1C[C@H](C)[C@H](CN(C)S(=O)(=O)c2ccc(Cl)cc2)OCCCC[C@H](C)Oc2ccc(NC(=O)NC3CCCCC3)cc2C1=O,-1,50*,nt,54,7
Cc1cc(-c2cc(C)c(N)cc2C)c(C)cc1N,5,0,-10,-2,19*
Cc1noc(C)c1NC(=O)Nc1ccc2c(c1)C(=O)N([C@@H](C)CO)C[C@@H](C)[C@@H](CN(C)Cc1ccccc1)OCCCC[C@@H](C)O2,-1,89*,nt,-4,7
CCOC(=O)c1ccc(NC(=O)c2nc[nH]c2C(=O)NC2CCN(C(=O)OC(C)(C)C)CC2)cc1,-9,68*,-11,4,nt
O=C(NCCc1ccccc1Cl)[C@@H]1CCCN1C(=O)[C@H](Cc1cccnc1)NC(=O)N1CCOCC1,nt,2,-9,-33,1
C[C@H]1CN([C@@H](C)CO)C(=O)Cc2cc(NC(=O)Cc3ccccc3)ccc2O[C@H]1CN(C)Cc1ccc(C(F)(F)F)cc1,1,-10,nt,-1,8
COc1ccccc1NC(=O)N1CC(=O)N2[C@H](CO)[C@@H](c3ccc(-c4ccc(F)cc4)cc3)[C@H]2C1,2,29*,nt,6,2
COc1ccc(CCNC(=O)COC(=O)CCC(=O)c2cccs2)cc1OC,1,1,-3,-5,nt
Cc1cccc(-c2ccc([C@H]3[C@@H](CO)N4CCCCN(S(=O)(=O)c5cccc(C)c5)C[C@H]34)cc2)c1,1,55*,nt,-1,3
CC(C)NC(=O)N(C)C[C@@H]1Oc2ccc(NC(=O)Cc3ccccc3)cc2C(=O)N([C@H](C)CO)C[C@H]1C,-2,78*,nt,-2,0
C[C@@H]1CCCCO[C@@H](CN(C)S(=O)(=O)c2ccc(Cl)cc2)[C@H](C)CN([C@@H](C)CO)C(=O)c2cc(NS(=O)(=O)c3ccccc3)ccc2O1,1,8,nt,-6,21*
CC[n+]1c(-c2ccccc2)csc1Nc1c(C)n(C)n(-c2ccccc2)c1=O,7,-2,1,-21,21*
CC(=O)N1CCCc2cc(S(=O)(=O)N3CCCC(C(=O)NCc4ccccc4Cl)C3)ccc21 (configuration not stated),32*,-1,-3,-3,-1
O=C(Cc1ccncc1)NCC[C@H]1CC[C@H](NC(=O)Nc2ccc(F)cc2)[C@H](CO)O1,0,7,nt,-2,nt
O=C(C[n+]1ccccc1)N/N=C/c1ccco1,8,0,-4,9,5
C[C@@H]1CN([C@@H](C)CO)C(=O)c2cc(NC(=O)CCC(F)(F)F)ccc2O[C@@H](C)CCCCO[C@H]1CN(C)Cc1ccc(Cl)c(Cl)c1,-7,4,nt,52,10
CS(=O)(=O)Nc1ccc2c(c1)[C@@H]1C[C@H](CC(=O)NCc3ccc(Cl)cc3)O[C@@H](CO)[C@@H]1O2,-3,11,nt,-18,-2
CCCNC(=O)[C@@H]1[C@@H](CO)[C@@H]2Cn3c(ccc(C4=CCCC4)c3=O)[C@@H]2N1C(=O)C1CC1,-1,6,nt,11,-9
CCOC(=O)C1C2C=CC3(O2)C1C(=O)N(Cc1ccccc1)C3C(=O)NCc1ccccc1 (configuration not stated),0,-2,nt,-1,-1
C[C@H]1CCCCO[C@@H](CN(C)C)[C@@H](C)CN([C@@H](C)CO)C(=O)c2cc(NC(=O)C3CCCCC3)ccc2O1,1,5,nt,-6,-2
O=S(=O)(c1ccccc1)N1CC2(C1)[C@H](c1ccccc1)[C@@H](CO)N2CC1CCCC1,1,-13,nt,2,1
CO[C@@H]1CN(C)C(=O)c2ccc(NC(=O)c3ccccc3)cc2OC[C@H](C)N(C(C)=O)C[C@H]1C,-8,3,nt,8,2
Cc1ccc(C(=O)CCC(=O)OCC(=O)Nc2ccccc2SCC#N)cc1,-2,-2,-4,-7,-2
SMILES,MLL AF4-AF9 inh,DENV2 CPE,CaV13 FRET inh,S100A4 inh HTS,SIRT5 block
CCCC#Cc1cnc2c(c1)C(=O)N([C@@H](C)CO)C[C@@H](C)[C@H](CN(C)Cc1ccncc1)O2,-1,-11,nt,2,8
C[n+]1c(-c2ccccc2)cc2c(=Cc3ccc([N+](=O)[O-])cc3)c3ccccc3n21,61*,-5,-11,-5,-1
CC(C)CC#Cc1ccc2c(c1)O[C@@H](CN(C)C(=O)C1CCCCC1)[C@@H](C)CN([C@H](C)CO)S2(=O)=O,-2,-5,nt,-1,22*
C[C@H]1CN([C@@H](C)CO)C(=O)c2ccccc2-c2ccccc2CO[C@H]1CN(C)Cc1cccc(C(F)(F)F)c1,-3,-12,nt,5,2
C[C@H](CO)N1C[C@H](C)[C@@H](CN(C)C(=O)c2ccccn2)Oc2ncc(-c3ccccc3F)cc2C1=O,0,21*,nt,25,0
CC=Cc1ccc2n(c1=O)C[C@H]1[C@H](CO)[C@@H](C(=O)N3CCc4ccccc4C3)N(C(=O)COC)[C@@H]21 (mixture of isomers),-3,1,nt,nt,nt
C[C@H]1CCCCO[C@@H](CN(C)CC2CCCCC2)[C@@H](C)CN([C@@H](C)CO)C(=O)c2cc(NS(=O)(=O)c3cccs3)ccc2O1,16,-4,nt,2,3
CCCc1cn([C@H]2C[C@@H]3O[C@H](CO)CC[C@@H]3O[C@@H]2CCc2ccc(-c3ccccc3C#N)cc2)nn1,-1,28*,nt,9,1
O=C1CCc2cc(S(=O)(=O)N3CCCCC3)cc3c2N1CCC3,-4,-6,-15,73*,4
CCN(C[C@H]1N[C@@](CC)(C(=O)OC)[C@H]2C(=O)N(Cc3ccccc3)C(=O)[C@@H]12)C(=O)COc1ccccc1,-8,66*,-8,2,nt
CCCNC(=O)C[C@H]1CC[C@@H]2[C@H](COC[C@H](O)CN2C(=O)c2cccnc2)O1,-2,-6,nt,-7,-7
CC(C)OCCCn1c(SCC(=O)N2CCc3ccccc32)nc2ccccc2c1=O,-1,-14,-5,-3,21*
C[C@H]1CN([C@@H](C)CO)S(=O)(=O)c2ccc(C#CC(C)(C)O)cc2O[C@H]1CN(C)Cc1ccccc1,-2,15,-8,12,-4
COc1cccc(CNC(=O)C[C@H]2CC[C@@H](NC(=O)C3CCC3)[C@H](CO)O2)c1,-2,36*,nt,-5,3
C[C@H](CO)N1C[C@H](C)[C@H](CN(C)Cc2ccc(-c3ccccc3)cc2)Oc2cc(C#CC(C)(C)O)ccc2S1(=O)=O,0,6,nt,3,20*
COc1ccccc1CN(C)C(=O)c1cccc(S(=O)(=O)N2CCCc3ccccc32)c1,-1,81*,-18,-5,0
